The source made the active and inactive calls. The calls are words filed in the database; no cut-off is given here. Starred links: 1 amine or outer side, 2 acyl side, 3 side chain; linkers in the order of their positions; H or OH if unused. Non-standard residues stand in square brackets, D forms with d. Residues, ends and D or L forms follow the SMILES beside them. X1 = N#Cc1cc(C[C@H](N[*:1])C(=O)[*:2])ccn1; Tle = CC(C)(C)[C@H](N)C(=O)O; Thz = O=C(O)[C@@H]1CSCN1; Abu = CC[C@H](N)C(=O)O
Assays:
[1] = biological target: Replicase polyprotein 1ab (Severe acute respiratory syndrome coronavirus 2, UniProt P0DTD1); test: Inhibition of SARS CoV-2 main protease using DABCYL-KTSAVLQ1SGFRKM-E(EDANS)-NH2 as substrate by FRET based assay
[2] = biological target: Replicase polyprotein 1ab (Severe acute respiratory syndrome coronavirus 2) (UniProt P0DTD1); test: Binding affinity to SARS CoV-2 15N/2H-labeled main protease assessed as chemical pertubations at 100 uM by 15HSQC-NMR spectrum analysis
Outline: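 Wild-type main protease, ¹⁵N/²H-labelled, expressed with His6 tag, Ni-NTA purified and tag-cleaved. [¹⁵N,¹H]-HSQC spectra recorded at 25 °C (600/800 MHz) with and without compound and overlaid to look for chemical shift changes.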

| Structure (SMILES) | IC50 [1] [µM] | Activity [2] |
| --- | --- | --- |
| CC(C)C[C@@H]1NC(=O)[C@H](C(C)C)NC(=O)[C@@H]2CSC(=N2)c2cc(ccn2)C[C@@H](C(N)=O)NC(=O)[C@H](CO)NC(=O)[C@H](CCC(N)=O)NC1=O | > 100 |  |
| CC[C@H](NC(C)=O)C(=O)N[C@H](C(=O)N[C@@H](CC(C)C)C(=O)N[C@@H](CCC(N)=O)C(N)=O)C(C)(C)C (Ac-[Abu][Tle]LQ-NH2) | > 100 |  |
| CC(C)C[C@@H]1NC(=O)[C@H](CCCNC(=N)N)NC(=O)[C@H](C)NC(=O)[C@@H]2CSC(=N2)c2cc(ccn2)C[C@@H](C(N)=O)NC(=O)[C@H](CCC(=O)O)NC1=O | > 100 |  |
| CC(C)C[C@H](NC(=O)[C@@H](NC(=O)[C@H](C)NC(=O)[C@H](C)NC(=O)[C@@H]1CSCN1)C(C)C)C(=O)N[C@@H](CCC(N)=O)C(=O)N[C@@H](C)C(=O)N[C@@H](Cc1ccnc(C#N)c1)C(N)=O (H-[Thz]AAVLQA[X1]-NH2) | > 100 |  |
| CC(C)C[C@@H]1NC(=O)[C@H](C(C)C)NC(=O)[C@H](C)NC(=O)[C@H](C)NC(=O)[C@@H]2CSC(=N2)c2cc(ccn2)C[C@@H](C(N)=O)NC(=O)[C@H](C)NC(=O)[C@H](CC(N)=O)NC1=O | > 100 |  |
| CC(C)C[C@@H]1NC(=O)[C@H](C(C)C)NC(=O)[C@H](C(C)C)NC(=O)[C@@H]2CSC(=N2)c2cc(ccn2)C[C@@H](C(N)=O)NC(=O)[C@H](CCC(N)=O)NC1=O |  | inactive |
| CC(C)C[C@@H]1NC(=O)[C@H](C(C)C)NC(=O)[C@H](C(C)C)NC(=O)[C@@H]2CSC(=N2)c2cc(ccn2)C[C@@H](C(N)=O)NC(=O)[C@H](CCC(=O)O)NC1=O | > 100 |  |
| CC(C)C[C@@H]1NC(=O)[C@H](C(C)C)NC(=O)[C@H](C)NC(=O)[C@H](C)NC(=O)[C@@H]2CSC(=N2)c2cc(ccn2)C[C@@H](C(N)=O)NC(=O)[C@H](C)NC(=O)[C@H](CCC(N)=O)NC1=O |  | inactive |

Reference: ChEMBL document CHEMBL4808239, “Challenges of short substrate analogues as SARS-CoV-2 main protease inhibitors” (Bioorg Med Chem Lett, 2021)
